# Published values gathered from unrelated publications.
# Lines come from different studies, so protocols differ.
# Observed: cell growth or viability
Compound,cell line,technique,time,IC50
CC1=C(O)C(=O)C=C2C1=CC=C1[C@@]2(C)CC[C@@]2(C)[C@@H]3C[C@](C)(C(=O)OCCCCO)CC[C@]3(C)CC[C@]12C,Bel-7402,MTT,48 h,0.63 µM
N[C@@H](CC(=O)N1CCN(C(c2ccc(F)cc2)c2ccc(F)cc2)CC1)C(=O)N1Cc2ccccc2C1,KG-1,ATP luminescence,48 h,9.31 µM
CC(C)n1cc(C(c2ccc(/C=C/C(=O)O)s2)c2cn(C(C)C)c3ccccc23)c2ccccc21,KG-1,,48 h,> 5 µM
CCn1c2ccccc2c2cc(C3CC(c4cc5cccc(OC)c5oc4=O)=NN3C(C)=O)ccc21 (stereo not drawn),NRK-52E,MTT,24 h,97.9 µM
COc1cc2nccc(Oc3ccc(NC(=O)C4(C(=O)Nc5ccc(F)cc5)CC4)cc3)c2cc1OC,Rh18,,72 h,5.75 µM
FC(F)(F)c1ccc(C(c2c[nH]c3ccccc23)c2c[nH]c3ccccc23)cc1,KG-1,,48 h,15 µM
COC(=O)N[C@@H](C)CNc1nccc(-c2cn(C(C)C)nc2-c2cc(Cl)cc(NS(C)(=O)=O)c2F)n1,Malme-3M,,,0.0039 µM
COc1cc(N2CCC(N3CCN(C)CC3)CC2)ccc1Nc1ncc(Cl)c(Nc2ccccc2S(=O)(=O)C(C)C)n1,Rh18,,72 h,0.27 µM
CCn1c2ccccc2c2cc(/C=C/C(=O)c3cc4cccc(OC)c4oc3=O)ccc21,NRK-52E,MTT,24 h,115 µM
COc1cc(-c2ncn(/C=C\C(=O)OC(C)C)n2)cc(C(F)(F)F)c1,KG-1,,72 h,0.165 µM
CCn1c2ccccc2c2cc(C3CC(c4cc5ccccc5oc4=O)=NN3C(N)=O)ccc21 (stereo not drawn),NRK-52E,MTT,24 h,28.4 µM
COc1cc(Nc2nccc(-c3cnn4nc(OC)ccc34)n2)cc(C(F)(F)F)c1,NCI-H1573,ATP luminescence,,0.63 µM
CC(C)[C@H](N)C(=O)N1CCC[C@H]1B(O)O,MOLM-13,ATP luminescence,48 h,0.12 µM
CCn1c2ccccc2c2cc(C3CC(c4cc5c(ccc6ccccc65)oc4=O)=NN3c3cccc(Cl)c3)ccc21 (stereo not drawn),NRK-52E,MTT,24 h,57.1 µM
CC1=C(O)C(=O)C=C2C1=CC=C1[C@@]2(C)CC[C@@]2(C)[C@@H]3C[C@](C)(C(=O)OCCCn4ccc5ccccc54)CC[C@]3(C)CC[C@]12C,Bel-7402,MTT,48 h,5.42 µM
O=C(O)c1ccc(C(c2c[nH]c3ccccc23)c2c[nH]c3ccccc23)cc1,KG-1,,48 h,> 20 µM
CCn1c2ccccc2c2cc(C3CC(c4cc5c(ccc6ccccc65)oc4=O)=NN3C(C)=O)ccc21 (stereo not drawn),NRK-52E,MTT,24 h,81.3 µM
O=C(O)/C=C/c1ccc(C(c2c[nH]c3ccccc23)c2c[nH]c3ccccc23)s1,KG-1,,48 h,> 20 µM
CC(=O)OCCOC(=O)[C@]1(C)CC[C@]2(C)CC[C@]3(C)C4=CC=C5C(=CC(=O)C(O)=C5C)[C@]4(C)CC[C@@]3(C)[C@@H]2C1,Bel-7402,MTT,48 h,0.59 µM
Cc1[nH]c(/C=C2\C(=O)Nc3ccc(S(=O)(=O)N(C)c4cccc(Cl)c4)cc32)c(C)c1C(=O)N1CCN(C)CC1,Rh18,,72 h,4.07 µM
CC1=C(O)C(=O)C=C2C1=CC=C1[C@@]2(C)CC[C@@]2(C)[C@@H]3C[C@](C)(C(=O)OCCCCCCCCO)CC[C@]3(C)CC[C@]12C,Bel-7402,MTT,48 h,1.16 µM
CCn1c2ccccc2c2cc(C3CC(c4cc5ccccc5oc4=O)=NN3c3ccccc3)ccc21 (stereo not drawn),NRK-52E,MTT,24 h,103 µM
CC1=C(O)C(=O)C=C2C1=CC=C1[C@@]2(C)CC[C@@]2(C)[C@@H]3C[C@](C)(C(=O)OCCCCCO)CC[C@]3(C)CC[C@]12C,Bel-7402,MTT,48 h,0.59 µM
O=C(O)C(c1c[nH]c2ccccc12)c1c[nH]c2ccccc12,KG-1,,48 h,> 20 µM
CCn1c2ccccc2c2cc(/C=C/C(=O)c3cc4c(ccc5ccccc54)oc3=O)ccc21,NRK-52E,MTT,24 h,82.7 µM
Cn1cc(C(c2ccc(/C=C/C(=O)O)s2)c2cn(C)c3ccccc23)c2ccccc21,KG-1,,48 h,> 20 µM
CCn1c2ccccc2c2cc(C3CC(c4cc5c(ccc6ccccc65)oc4=O)=NN3c3ccccc3)ccc21 (stereo not drawn),NRK-52E,MTT,24 h,122 µM
CC(C)C[C@H](NC(=O)[C@H](Cc1ccccc1)NC(=O)c1cnccn1)B(O)O,NCI-H1573,ATP luminescence,,0.029 µM
O=C(O)/C=C/c1cccc(C(c2c[nH]c3ccccc23)c2c[nH]c3ccccc23)c1,KG-1,,48 h,> 20 µM
CC1=C(O)C(=O)C=C2C1=CC=C1[C@@]2(C)CC[C@@]2(C)[C@@H]3C[C@](C)(C(=O)OCCCCCCCO)CC[C@]3(C)CC[C@]12C,Bel-7402,MTT,48 h,0.74 µM
